Data as given in ChEMBL document CHEMBL2321678, “Incorporation of non-natural amino acids improves cell permeability and potency of specific inhibitors of proteasome trypsin-like sites” (J Med Chem, 2013).
Active and inactive are the calls of the source. The rule behind the calls is not given here.

Tests used:
[1] = biological target: Proteasome Macropain subunit (Homo sapiens) (UniProt P49721); assay: Inhibition of trypsin-like activity of proteasome beta 2 subunit in HEK-293T cell lysates after 1 hr by SDS-PAGE analysis
Method in brief: (§1)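 Then 1 h at 37 °C with BODIPY-TMR-Ahx3L3-vs or BODIPY-TMR-epoxomicin (0.5 µM). Samples run on 12.5% SDS-PAGE; β2/β5 band fluorescence taken relative to mock. Three independent experiments; IC50 fitted.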

[2] = biological target: T1, Proteasome Macropain subunit MB1 (Homo sapiens) (UniProt P28074); assay: Inhibition of chymotrypsin-like activity of proteasome beta 5 subunit in HEK-293T cell lysates after 1 hr by SDS-PAGE analysis; method in brief: as §1
T1 sequence (whole entry): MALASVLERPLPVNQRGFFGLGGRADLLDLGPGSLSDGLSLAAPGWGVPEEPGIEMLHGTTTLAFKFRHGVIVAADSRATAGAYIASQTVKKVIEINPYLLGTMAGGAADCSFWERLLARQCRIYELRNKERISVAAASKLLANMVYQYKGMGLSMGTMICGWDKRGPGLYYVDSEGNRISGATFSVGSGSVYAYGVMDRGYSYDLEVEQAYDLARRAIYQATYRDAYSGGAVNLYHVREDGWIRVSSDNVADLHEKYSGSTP

[3] = biological target: T2, Proteasome Macropain subunit MB1 (Homo sapiens, UniProt P28074); assay: Inhibition of chymotrypsin-like activity of proteasome beta 5 subunit in HEK-293T cell lysates using BODIPY-BODIPY-TMR-epoxomicin as probe after 1 hr by SDS-PAGE analysis
T2 sequence (P28074 whole entry): T1 sequence (whole entry)
Method in brief: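 Then 1 h at 37 °C with BODIPY-TMR-Ahx3L3-vs or BODIPY-TMR-epoxomicin (0.5 µM). Three independent experiments; IC50 fitted.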

[4] = Inhibition of trypsin-like activity of rabbit 26s proteasome beta 2 subunit assessed as hydrolysis of Ac-RLR-amc fluorogenic substrate preincubated for 30 mins followed by substrate addition measured for 30 mins by fluorescence plate reader analysis; set-up: species or system Oryctolagus cuniculus
Method in brief: (§2)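 Purified rabbit-muscle 26S proteasome (final 3 µg/mL) preincubated 30 min with a range of inhibitor concentrations. Slopes expressed as % of mock; IC50 by four-parameter least-squares fit.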

[5] = Inhibition of chymotrypsin-like activity of rabbit 26s proteasome beta 5 subunit assessed as hydrolysis of Suc-LLVY-amc fluorogenic substrate preincubated for 30 mins followed by substrate addition measured for 30 mins by fluorescence plate reader analysis; set-up: species or system Oryctolagus cuniculus; method in brief: as §2
[6] = Inhibition of caspase-like activity of rabbit 26s proteasome beta 1 subunit assessed as hydrolysis of Acn-LPnLD-amc fluorogenic substrate preincubated for 30 mins followed by substrate addition measured for 30 mins by fluorescence plate reader analysis; set-up: species or system Oryctolagus cuniculus; method in brief: as §2
Homo sapiens = organism: Homo sapiens; assay: Selectivity ratio of IC50 for chymotrypsin-like activity of human proteasome beta 5 subunit to IC50 for trypsin-like activity of human proteasome beta 2 subunit
Oryctolagus cuniculus = organism: Oryctolagus cuniculus; assay: Selectivity ratio of IC50 for chymotrypsin-like activity of rabbit 26s proteasome beta 5 subunit to IC50 for trypsin-like activity of rabbit 26s proteasome beta 2 subunit
Method in brief: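 Purified rabbit-muscle 26S proteasome (final 3 µg/mL) preincubated 30 min with a range of inhibitor concentrations. […] Amc release read continuously for 30 min (ex 380/em 460 nm). Slopes expressed as % of mock; IC50 by four-parameter least-squares fit.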

NCI-H929 = assay: Partial inhibition of cathepsin in human NCI-H929 cells assessed as hydrolysis of Z-FR-amc fluorogenic substrate after 6 hrs; type: cell-based
Method in brief: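 NCI-H929 cells treated 6 h, washed and permeabilized on ice with 0.05% digitonin in Tris pH 7.5 sucrose buffer. Cytosol removed by centrifugation, then the pellet lysed in Bis-Tris pH 5.5/CHAPS buffer. Protein-normalized extract added to 40 µM Z-FR-amc in phosphate pH 6.0, EDTA, DTT. Fluorescence read continuously for 30 min; rate from slopes.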

[7] = biological target: Proteasome Macropain subunit (Homo sapiens) (UniProt P49721); assay: Selectivity ratio of IC50 for trypsin-like activity of proteasome in human RPMI-8226 cells to IC50 for trypsin-like activity of proteasome in human NCI-H929 cells; type: cell-based
[8] = biological target: T2, Proteasome Macropain subunit MB1; assay: Inhibition of chymotrypsin-like activity of proteasome in human RPMI-8226 cells after 6 hrs by proteasomeGlo assay; type: cell-based
Method in brief: (§3)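 Cells then pelleted, resuspended in PBS and mixed with site-specific luminogenic substrates in lysis/assay buffer. Mixing 3 min, then 17 min in the dark before luminescence, triplicate per substrate/point. Activity as % of mock; IC50 from a four-parameter nonlinear fit.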

[9] = biological target: T2, Proteasome Macropain subunit MB1; assay: Inhibition of chymotrypsin-like activity of proteasome in human NCI-H929 cells after 6 hrs by proteasomeGlo assay; type: cell-based; method in brief: as §3

Proteasome Macropain subunit (Homo sapiens), sequence (P49721 whole entry): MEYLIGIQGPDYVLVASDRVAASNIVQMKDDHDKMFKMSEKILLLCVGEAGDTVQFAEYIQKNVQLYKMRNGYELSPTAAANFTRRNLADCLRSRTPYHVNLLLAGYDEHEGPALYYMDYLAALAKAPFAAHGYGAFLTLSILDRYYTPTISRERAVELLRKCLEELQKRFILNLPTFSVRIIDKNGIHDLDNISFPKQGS

SMILES: CC1=CC(C)=[N+]2C1=C(CCCCc1cn([C@@H](Cc3ccccc3)C(=O)N[C@@H](CC(C)C)C(=O)N[C@@H](CC(C)C)C(=O)N[C@H](/C=C/S(C)(=O)=O)Cc3ccc(CN)cc3)nn1)c1c(C)cc(C)n1[B-]2(F)F
- inhibition [1]: Active
- inhibition [2]: Active

SMILES: CC(C)C[C@H](NC(=O)[C@H](Cc1ccccc1)N=[N+]=[N-])C(=O)N[C@@H](CC(C)C)C(=O)N[C@H](/C=C/S(C)(=O)=O)Cc1ccncc1
- IC50 [3]: 1500 nM
- IC50 [4]: 420 nM
- IC50 [5]: < 100 nM
- IC50 [6]: > 30 µM

SMILES: CC(C)C[C@@H](/C=C/S(C)(=O)=O)NC(=O)[C@H](CC(C)C)NC(=O)[C@H](Cc1ccncc1)NC(=O)[C@H](Cc1ccccc1)N=[N+]=[N-]
- Ratio IC50 (Homo sapiens): 0.029
- IC50 [3]: 160 nM
- Ratio IC50 (Oryctolagus cuniculus): 0.00021
- IC50 [4]: 24000 nM
- IC50 [5]: 5 nM
- IC50 [6]: > 30 µM

SMILES: Cc1c(O)cccc1C(=O)N[C@H](C(=O)N[C@@H](CO)C(=O)N[C@H](/C=C/S(C)(=O)=O)Cc1ccc(N)cc1)C(C)C
- Ratio IC50 (Oryctolagus cuniculus): < 0.0067
- IC50 [4]: > 30000 nM
- IC50 [5]: 200 nM
- IC50 [6]: > 30 µM

SMILES: CC(C)C[C@H](NC(=O)[C@H](Cc1ccccc1)N=[N+]=[N-])C(=O)N[C@@H](CC(C)C)C(=O)N[C@@H](Cc1ccc(CN)cc1)C(=O)[C@@]1(C)CO1
- IC50 [4]: 250 nM
- IC50 [5]: 2700 nM
- IC50 [6]: 11 µM

SMILES: CC(C)C[C@H](NC(=O)[C@H](Cc1ccc(N)cc1)NC(=O)[C@H](Cc1ccccc1)N=[N+]=[N-])C(=O)N[C@H](/C=C/S(C)(=O)=O)Cc1ccc(CN)cc1
- IC50 [4]: 30 nM
- IC50 [5]: 3400 nM
- IC50 [6]: 30 µM
- inhibition (NCI-H929): Active

SMILES: CC(C)C[C@H](NC(=O)[C@H](Cc1ccccc1)N=[N+]=[N-])C(=O)N[C@@H](CC(C)C)C(=O)N[C@H](/C=C/S(C)(=O)=O)Cc1ccc(N)cc1
- Ratio IC50 (Homo sapiens): 0.73
- IC50 [3]: 1100 nM
- Ratio IC50 (Oryctolagus cuniculus): 0.36
- IC50 [4]: 110 nM
- IC50 [5]: 40 nM
- IC50 [6]: 23 µM

SMILES: CC(C)C[C@H](NC(=O)[C@H](Cc1ccccc1)NC(=O)[C@H](Cc1ccccc1)N=[N+]=[N-])C(=O)N[C@H](/C=C/S(C)(=O)=O)Cc1ccccc1
- Ratio IC50 (Homo sapiens): 0.04
- IC50 [3]: 110 nM
- IC50 [4]: > 30000 nM
- IC50 [5]: 1000 nM
- IC50 [6]: > 30 µM

SMILES: CC(C)C[C@H](NC(=O)[C@H](Cc1ccc(CN)cc1)NC(=O)[C@H](Cc1ccccc1)N=[N+]=[N-])C(=O)N[C@H](/C=C/S(C)(=O)=O)Cc1ccc(N)cc1
- Ratio IC50 (Homo sapiens): 6.3
- IC50 [3]: 630 nM
- Ratio IC50 (Oryctolagus cuniculus): 59
- IC50 [4]: 6.3 nM
- IC50 [5]: 190 nM
- IC50 [6]: > 30 µM

SMILES: Cc1c(O)cccc1C(=O)N[C@H](C(=O)N[C@@H](CO)C(=O)N[C@@H](CCCNC(=N)N)C(=O)[C@@]1(C)CO1)C(C)C
- Ratio IC50 [7]: 25
- Ratio IC50 (Oryctolagus cuniculus): 267
- IC50 [4]: 300 nM
- IC50 [8]: > 30 µM
- IC50 [5]: 80000 nM
- IC50 [6]: 80 µM
- IC50 [9]: > 30 µM

SMILES: CC(C)C[C@@H](/C=C/S(C)(=O)=O)NC(=O)[C@H](CC(C)C)NC(=O)[C@H](Cc1ccc(N)cc1)NC(=O)[C@H](Cc1ccccc1)N=[N+]=[N-]
- Ratio IC50 (Homo sapiens): 0.034
- IC50 [3]: 93 nM
- IC50 [4]: 24000 nM
- IC50 [5]: < 4 nM
- IC50 [6]: > 30 µM

SMILES: CC(=O)N[C@@H](CCCNC(=N)N)C(=O)N[C@@H](CC(C)C)C(=O)N[C@@H](CCCNC(=N)N)C(=O)[C@@]1(C)CO1
- IC50 [4]: 80 nM
- IC50 [5]: > 30000 nM
- IC50 [6]: > 30 µM
